The record followed here is ChEMBL document CHEMBL3085730, “Skeletal hybridization and PfRIO-2 kinase modeling for synthesis of α-pyrone analogs as anti-malarial agent” (Eur J Med Chem, 2013).

Test [1] has as its system Plasmodium falciparum. The test can be described thus: Antimalarial activity against Plasmodium falciparum 3D7 assessed as lipid peroxidation after 48 hrs by spectrophotometry relative to untreated control. Format: functional. The method, boiled down:
(§1)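 Parasite cultures treated with a sub-lethal concentration of compound. Intracellular ROS measured with the fluorescent probe 2',7'-dichlorofluorescein diacetate. Lipid peroxidation measured by a previously described method. Each index expressed as fold change ± SD versus untreated culture.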

The subject of test [2] is Plasmodium falciparum. The test is described as follows: Antimalarial activity against ring-stage Plasmodium falciparum 3D7 assessed as schizonticidal activity after 42 hrs. The note with it: 3D7, 42 h. Type of test: functional, organism-based. The method, boiled down: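 Ring-stage P. falciparum 3D7-parasitised cells exposed to compound for 42 h. Blood smears scored for maturation of rings into trophozoites and schizonts. IC50 derived from schizont inhibition by regression analysis.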

Test [3] deals with Plasmodium falciparum. The test can be described thus: Antimalarial activity against Plasmodium falciparum 3D7 assessed as intracellular ROS generation relative to untreated control. Type of test: functional. In short, it runs like this: as §1
For test [4], the system named is Plasmodium falciparum. The test is described as follows: Parasitocidal activity against ring-stage Plasmodium falciparum 3D7 assessed as minimum killing concentration incubated for 42 hrs followed by compound washout measured 72 hrs post infection in hematocrit. Type of test: functional. In short, it runs like this: (§2)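 After drug exposure, compound removed and cultures washed 3 times with Albumax II-free RPMI-1640. Cultures then incubated a further 72 h in complete medium with fresh hematocrit. RBCs containing viable parasite counted on thin smear to class inhibition as parasitostatic or parasitocidal.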

For test [5], the system named is Plasmodium falciparum. The test can be described thus: Parasitostatic activity against ring-stage Plasmodium falciparum 3D7 assessed as minimum killing concentration incubated for 42 hrs followed by compound washout measured 72 hrs post infection in hematocrit. Format: functional, organism-based. In short, it runs like this: as §2

Structures are written as SMILES. Calls of active or inactive are those of the source. The rule behind the calls is not given here.

`O=C(Nc1ccc(O)cc1)c1c(N2CCCCC2)cc(-c2ccccc2)oc1=O`: the results for the “fold change (FC)” value with Plasmodium falciparum [1] and in the test on Plasmodium falciparum [3] were 9.03 and 1.2, respectively. Moreover, the 50% inhibitory concentration (IC50) with Plasmodium falciparum [2] is 765 nM. In addition, the Activity in the test on Plasmodium falciparum [4] was found to be 1.99 µM.

With `Cc1ccc(NC(=O)c2c(O)cc(-c3ccccc3)oc2=O)cc1`, the IC50 in the test with Plasmodium falciparum [2] was determined as 1420 nM. Besides, the Activity in the test on Plasmodium falciparum [4] was 38.9 µM.

`Cc1ccc(NC(=O)c2c(N3CCCCC3)cc(-c3ccccc3)oc2=O)cc1`: the “fold change (FC)” value is 11.03 in the test on Plasmodium falciparum [1] and 1.66 with Plasmodium falciparum [3]. Besides, the IC50 with Plasmodium falciparum [2] came to 859 nM. For the same compound, in the test with Plasmodium falciparum [4], the Activity was 1 µM.

For the compound `O=C(Nc1ccc(F)cc1)c1c(O)cc(-c2ccccc2)oc1=O`, in the test with Plasmodium falciparum [2], the IC50 stood at 900 nM. Besides, the Activity in the test on Plasmodium falciparum [4] was found to be 2.39 µM.

Take `COc1ccc(-c2cc(N3CCN(C)CC3)c(C(=O)Nc3ccc(O)cc3)c(=O)o2)cc1`: the results for the “fold change (FC)” value in the test on Plasmodium falciparum [1] and in the test with Plasmodium falciparum [3] were 4.88 and 1.99, respectively. Further, in the test on Plasmodium falciparum [5], the outcome was inactive. Further, in the test on Plasmodium falciparum [2], the IC50 was found to be 1570 nM.

On to `O=C(Nc1ccc(Br)cc1)c1c(N2CCCCC2)cc(-c2ccccc2)oc1=O`, for which the “fold change (FC)” value was 4.49 with Plasmodium falciparum [1] and 1.87 in the test on Plasmodium falciparum [3]. In addition, in the test on Plasmodium falciparum [2], the 50% inhibitory concentration (IC50) came out at 337 nM. In the test with Plasmodium falciparum [4], the Activity is 0.21 µM.

For the compound `O=C(Nc1ccc(Br)cc1)c1c(O)cc(-c2ccccc2)oc1=O`, the IC50 with Plasmodium falciparum [2] stood at 750 nM. For the same compound, in the test with Plasmodium falciparum [4], the Activity was determined as 3.9 µM.
